Experimental data taken from ChEMBL document CHEMBL5724801, “EUbOPEN Chemogenomics Library - Multiplex” (2024).
Several values for one entry are separate records, joined by “and”; a condition that tells them apart may be missing. Identical values can stand only once. Non-standard residues stand in square brackets, D forms with d. Residues, ends and D or L forms follow the SMILES beside them.

System: U2OS
Test: Multiplex assay against U2OS
Type: toxicity, cell-based
Conditions: human
Summary of the method: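 Live cells carried four stains from seeding: Hoechst33342, BioTracker Green Microtubule Cytoskeleton Dye, MitoTracker Red and Annexin V Alexa Fluor 680. They were imaged on a CQ1 microscope at 37°C and 5% CO2 after compound addition. Using CellPathfinder machine-learning gating, cells were split into Hoechst high-intensity objects or normal cells, normal cells into healthy, pyknosed or fragmented nuclei, and pyknosed cells into mitotic or apoptotic; tubulin, mitochondrial-mass and membrane-permeability phenotypes are per cents of healthy-nucleus cells.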

[1] = 12 h, 1 µM, compound concentration 1 uM
[2] = 12 h, 10 µM, compound concentration 10 uM
[3] = 24 h, 1 µM, compound concentration 1 uM
[4] = 24 h, 10 µM, compound concentration 10 uM
[5] = 48 h, 1 µM, compound concentration 1 uM
[6] = 48 h, 10 µM, compound concentration 10 uM

## CC(C)C[C@@H]1NC(=O)[C@@H](C(C)C)NC(=O)[C@@H]2CCCN2C(=O)[C@@H](CC(=O)O)NC(=O)[C@@H](Cc2c[nH]c3ccccc23)NC1=O [BQ-123] (cyclo(L[dW][dD]P[dV]))
[1]
  Population Apoptotic (%): 77% and 83%
  Population Fragmented Nuclei (%): 20% and 19%
  Population Healthy Nuclei (%): 69% and 75%
  Population Hoechst High Intensity Objects (%): 0% and 2%
  Population Membrane Permeable-Phenotype (%): 1% and 2%
  Population Mitochondria Different-Phenotype (%): 1% and 0%
  Population Mitotic Cells (%): 22% and 16%
  Population Normal (%): 99% and 97%
  Population Pyknosed Nuclei (%): 9% and 5%
  Population Tubulin-Different-Phenotype (%): 0% and 8%
  Total Cell Count: 228 and 118
[2]
  Population Apoptotic (%): 78% and 75%
  Population Fragmented Nuclei (%): 29% and 25%
  Population Healthy Nuclei (%): 65% and 70%
  Population Hoechst High Intensity Objects (%): 2%
  Population Membrane Permeable-Phenotype (%): 8% and 7%
  Population Mitochondria Different-Phenotype (%): 1% and 4%
  Population Mitotic Cells (%): 21% and 25%
  Population Normal (%): 97%
  Population Pyknosed Nuclei (%): 4%
  Population Tubulin-Different-Phenotype (%): 3% and 2%
  Total Cell Count: 294 and 99
[3]
  Population Apoptotic (%): 69% and 85%
  Population Fragmented Nuclei (%): 16% and 11%
  Population Healthy Nuclei (%): 75% and 77%
  Population Hoechst High Intensity Objects (%): 0%
  Population Membrane Permeable-Phenotype (%): 2% and 6%
  Population Mitochondria Different-Phenotype (%): 1% and 0%
  Population Mitotic Cells (%): 30% and 14%
  Population Normal (%): 99%
  Population Pyknosed Nuclei (%): 8% and 10%
  Population Tubulin-Different-Phenotype (%): 1% and 3%
  Total Cell Count: 279 and 137
[4]
  Population Apoptotic (%): 92% and 100%
  Population Fragmented Nuclei (%): 24%
  Population Healthy Nuclei (%): 67% and 74%
  Population Hoechst High Intensity Objects (%): 2% and 0%
  Population Membrane Permeable-Phenotype (%): 8% and 6%
  Population Mitochondria Different-Phenotype (%): 2% and 8%
  Population Mitotic Cells (%): 8% and 0%
  Population Normal (%): 97% and 99%
  Population Pyknosed Nuclei (%): 7% and 1%
  Population Tubulin-Different-Phenotype (%): 4%
  Total Cell Count: 338 and 113
[5]
  Population Apoptotic (%): 77% and 100%
  Population Fragmented Nuclei (%): 14% and 18%
  Population Healthy Nuclei (%): 79% and 70%
  Population Hoechst High Intensity Objects (%): 1%
  Population Membrane Permeable-Phenotype (%): 3%
  Population Mitochondria Different-Phenotype (%): 1% and 3%
  Population Mitotic Cells (%): 22% and 0%
  Population Normal (%): 98%
  Population Pyknosed Nuclei (%): 5% and 10%
  Population Tubulin-Different-Phenotype (%): 3% and 2%
  Total Cell Count: 407 and 226
[6]
  Population Apoptotic (%): 94% and 81%
  Population Fragmented Nuclei (%): 19% and 20%
  Population Healthy Nuclei (%): 70% and 66%
  Population Hoechst High Intensity Objects (%): 1%
  Population Membrane Permeable-Phenotype (%): 5%
  Population Mitochondria Different-Phenotype (%): 2% and 6%
  Population Normal (%): 98%
  Population Pyknosed Nuclei (%): 9% and 12%
  Population Tubulin-Different-Phenotype (%): 3% and 2%

## O=c1ccc2ccc(OCCCCN3CCN(c4cccc5sccc45)CC3)cc2[nH]1 [BREXPIPRAZOLE]
[1]
  Population Apoptotic (%): 73% and 55%
  Population Fragmented Nuclei (%): 23% and 16%
  Population Healthy Nuclei (%): 62% and 69%
  Population Hoechst High Intensity Objects (%): 6% and 2%
  Population Membrane Permeable-Phenotype (%): 40% and 32%
  Population Mitochondria Different-Phenotype (%): 19% and 24%
  Population Mitotic Cells (%): 26% and 44%
  Population Normal (%): 93% and 97%
  Population Pyknosed Nuclei (%): 13% and 14%
  Population Tubulin-Different-Phenotype (%): 36% and 30%
  Total Cell Count: 178 and 126
[2]
  Population Apoptotic (%): 86% and 82%
  Population Fragmented Nuclei (%): 31% and 21%
  Population Healthy Nuclei (%): 27% and 43%
  Population Hoechst High Intensity Objects (%): 6% and 9%
  Population Membrane Permeable-Phenotype (%): 57% and 53%
  Population Mitochondria Different-Phenotype (%): 82% and 90%
  Population Mitotic Cells (%): 13% and 17%
  Population Normal (%): 93% and 90%
  Population Pyknosed Nuclei (%): 41% and 35%
  Population Tubulin-Different-Phenotype (%): 83% and 95%
  Total Cell Count: 220 and 109
[3]
  Population Apoptotic (%): 68% and 66%
  Population Fragmented Nuclei (%): 26% and 12%
  Population Healthy Nuclei (%): 55% and 67%
  Population Hoechst High Intensity Objects (%): 3%
  Population Membrane Permeable-Phenotype (%): 19% and 22%
  Population Mitochondria Different-Phenotype (%): 22% and 28%
  Population Mitotic Cells (%): 31% and 33%
  Population Normal (%): 96%
  Population Pyknosed Nuclei (%): 18% and 19%
  Population Tubulin-Different-Phenotype (%): 18% and 16%
  Total Cell Count: 181 and 128
[4]
  Population Apoptotic (%): 93% and 91%
  Population Fragmented Nuclei (%): 30% and 19%
  Population Healthy Nuclei (%): 25% and 26%
  Population Hoechst High Intensity Objects (%): 13% and 22%
  Population Membrane Permeable-Phenotype (%): 47% and 56%
  Population Mitochondria Different-Phenotype (%): 67% and 86%
  Population Mitotic Cells (%): 6% and 8%
  Population Normal (%): 86% and 77%
  Population Pyknosed Nuclei (%): 44% and 54%
  Population Tubulin-Different-Phenotype (%): 76% and 91%
  Total Cell Count: 213 and 112
[5]
  Population Apoptotic (%): 64% and 73%
  Population Fragmented Nuclei (%): 21% and 22%
  Population Healthy Nuclei (%): 61% and 56%
  Population Hoechst High Intensity Objects (%): 4% and 2%
  Population Mitochondria Different-Phenotype (%): 12% and 31%
  Population Mitotic Cells (%): 35% and 26%
  Population Normal (%): 95% and 97%
  Population Pyknosed Nuclei (%): 16% and 21%
  Population Tubulin-Different-Phenotype (%): 8% and 18%
  Total Cell Count: 240 and 161
[6]
  Population Apoptotic (%): 96% and 100%
  Population Fragmented Nuclei (%): 45% and 29%
  Population Healthy Nuclei (%): 12% and 14%
  Population Hoechst High Intensity Objects (%): 26% and 32%
  Population Membrane Permeable-Phenotype (%): 45% and 70%
  Population Mitochondria Different-Phenotype (%): 30% and 90%
  Population Mitotic Cells (%): 3% and 0%
  Population Normal (%): 73% and 67%
  Population Pyknosed Nuclei (%): 41% and 56%
  Population Tubulin-Different-Phenotype (%): 40% and 90%
  Total Cell Count: 215 and 105

## N#Cc1c(N)nc(SCc2csc(-c3ccc(Cl)cc3)n2)c(C#N)c1-c1ccc(OCCO)cc1 [CAPADENOSON]
[1]
  Population Apoptotic (%): 78% and 80%
  Population Fragmented Nuclei (%): 25% and 18%
  Population Healthy Nuclei (%): 65% and 75%
  Population Hoechst High Intensity Objects (%): 5% and 1%
  Population Membrane Permeable-Phenotype (%): 14% and 5%
  Population Mitochondria Different-Phenotype (%): 4% and 2%
  Population Mitotic Cells (%): 21% and 20%
  Population Normal (%): 94% and 98%
  Population Pyknosed Nuclei (%): 8% and 6%
  Population Tubulin-Different-Phenotype (%): 10% and 1%
  Total Cell Count: 236 and 150
[2]
  Population Apoptotic (%): 64% and 68%
  Population Fragmented Nuclei (%): 35% and 24%
  Population Healthy Nuclei (%): 40% and 56%
  Population Hoechst High Intensity Objects (%): 5% and 0%
  Population Membrane Permeable-Phenotype (%): 70% and 49%
  Population Mitochondria Different-Phenotype (%): 37% and 61%
  Population Mitotic Cells (%): 35% and 31%
  Population Normal (%): 94% and 99%
  Population Pyknosed Nuclei (%): 24% and 18%
  Population Tubulin-Different-Phenotype (%): 65% and 70%
  Total Cell Count: 255 and 102
[3]
  Population Apoptotic (%): 87% and 61%
  Population Fragmented Nuclei (%): 23% and 16%
  Population Healthy Nuclei (%): 64% and 71%
  Population Hoechst High Intensity Objects (%): 3% and 0%
  Population Membrane Permeable-Phenotype (%): 9% and 5%
  Population Mitochondria Different-Phenotype (%): 4% and 2%
  Population Normal (%): 96% and 99%
  Population Pyknosed Nuclei (%): 12%
  Population Tubulin-Different-Phenotype (%): 6% and 2%
  Total Cell Count: 263 and 176
[4]
  Population Apoptotic (%): 71% and 69%
  Population Fragmented Nuclei (%): 36% and 25%
  Population Healthy Nuclei (%): 37% and 49%
  Population Hoechst High Intensity Objects (%): 5% and 2%
  Population Membrane Permeable-Phenotype (%): 47% and 34%
  Population Mitochondria Different-Phenotype (%): 38% and 58%
  Population Mitotic Cells (%): 28% and 30%
  Population Normal (%): 94% and 97%
  Population Pyknosed Nuclei (%): 26% and 24%
  Population Tubulin-Different-Phenotype (%): 47% and 60%
  Total Cell Count: 253 and 95
[5]
  Population Apoptotic (%): 80% and 84%
  Population Fragmented Nuclei (%): 23% and 12%
  Population Healthy Nuclei (%): 67% and 79%
  Population Hoechst High Intensity Objects (%): 3% and 0%
  Population Membrane Permeable-Phenotype (%): 9% and 6%
  Population Mitochondria Different-Phenotype (%): 6% and 3%
  Population Mitotic Cells (%): 20% and 15%
  Population Normal (%): 96% and 99%
  Population Pyknosed Nuclei (%): 8%
  Population Tubulin-Different-Phenotype (%): 6% and 5%
  Total Cell Count: 355 and 220
[6]
  Population Apoptotic (%): 86% and 66%
  Population Fragmented Nuclei (%): 44% and 30%
  Population Healthy Nuclei (%): 30% and 49%
  Population Hoechst High Intensity Objects (%): 5% and 4%
  Population Membrane Permeable-Phenotype (%): 46% and 45%
  Population Mitochondria Different-Phenotype (%): 31% and 45%
  Population Mitotic Cells (%): 13% and 33%
  Population Normal (%): 94% and 95%
  Population Pyknosed Nuclei (%): 25% and 20%
  Population Tubulin-Different-Phenotype (%): 37% and 50%
  Total Cell Count: 285 and 109
